Assay results of several laboratories.
Each line is one published result; the experiments were not run side by side.
Target: Bone morphogenetic protein receptor type-2 (BMPR2, Homo sapiens, UniProt Q13873)
Sequence (Q13873 27-1038, as in one of the studies): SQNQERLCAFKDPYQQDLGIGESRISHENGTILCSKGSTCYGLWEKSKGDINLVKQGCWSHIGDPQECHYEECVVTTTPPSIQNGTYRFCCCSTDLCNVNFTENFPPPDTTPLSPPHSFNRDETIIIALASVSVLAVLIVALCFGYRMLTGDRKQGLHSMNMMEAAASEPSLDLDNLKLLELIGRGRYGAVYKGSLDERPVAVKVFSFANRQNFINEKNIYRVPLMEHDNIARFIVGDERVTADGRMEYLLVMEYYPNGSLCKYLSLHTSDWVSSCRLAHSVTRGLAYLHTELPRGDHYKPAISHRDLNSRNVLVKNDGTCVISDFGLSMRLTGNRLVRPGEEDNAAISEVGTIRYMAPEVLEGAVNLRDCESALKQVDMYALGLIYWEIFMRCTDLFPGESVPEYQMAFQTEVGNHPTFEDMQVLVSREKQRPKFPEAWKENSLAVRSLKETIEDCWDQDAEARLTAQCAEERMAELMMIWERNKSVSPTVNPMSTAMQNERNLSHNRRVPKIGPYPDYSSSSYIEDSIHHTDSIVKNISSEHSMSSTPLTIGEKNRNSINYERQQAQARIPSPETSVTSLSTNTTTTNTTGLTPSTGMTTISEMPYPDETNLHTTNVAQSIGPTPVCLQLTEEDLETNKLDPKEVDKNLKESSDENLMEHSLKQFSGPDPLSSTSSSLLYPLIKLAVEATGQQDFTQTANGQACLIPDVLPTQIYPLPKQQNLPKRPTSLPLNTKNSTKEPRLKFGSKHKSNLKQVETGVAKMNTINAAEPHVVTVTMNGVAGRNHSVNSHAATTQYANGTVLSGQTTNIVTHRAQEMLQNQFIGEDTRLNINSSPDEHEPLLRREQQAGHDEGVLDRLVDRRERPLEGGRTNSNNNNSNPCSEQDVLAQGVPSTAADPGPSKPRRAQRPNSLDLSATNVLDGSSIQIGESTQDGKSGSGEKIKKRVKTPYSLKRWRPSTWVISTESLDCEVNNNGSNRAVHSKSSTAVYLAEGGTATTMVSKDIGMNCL

SMILES | read-out | action | technique | tested at | endpoint | value
O=C(Nc1cnn(-c2csc(C(=O)NC3COC3)c2)c1)Nc1ccccc1Cl | enzyme activity | inhibitor |  | 5 µM | remaining activity | 110%
Cn1nc(C(F)(F)F)cc1-c1cnc(N2CCc3cc(S(=O)(=O)Nc4c(F)cc(Cl)cc4F)cc(N4CCCC4=O)c32)nc1 | cell-free assay |  | competition with immobilised ligand | 1 µM | remaining binding | 77%
Cn1c2c(c3ccc(Cl)c(Cl)c31)C(C#N)C(C)(C)NC2=O (stereo not shown) | thermal stability |  | DSF | 10 µM | ΔTm | 1.4 °C
CN1CC(Oc2cnc(C#N)cc2-c2ccn3nc(NC(=O)C4CC4)cc3c2)C1 | enzyme activity | inhibitor |  | 1 µM | inhibition | 1%
Cc1ccc(C(=O)Nc2ccc(CN3CCN(C)CC3)c(C(F)(F)F)c2)cc1C#Cc1cnc2cccnn12 | cell-free assay |  |  | 23.5 nM | remaining signal | 98%
N#CC1c2c([nH]c3c(Cl)c(Cl)ccc23)C(=O)NC12CCCCC2 (racemic) | thermal stability |  | DSF | 10 µM | ΔTm | 0.7 °C
Cn1cncc1C1=CN(c2ncnc3[nH]cnc23)CCS1 | enzyme activity | inhibitor | radiometric | 2 µM | inhibition | 74%
C[C@@]1(Cc2ccc(C#N)cc2)C(=O)N(c2cc(Cl)cc(Cl)c2)c2ncc(C(=O)NC3(c4nc(C5CCC5)no4)CC3)n21 | cell-free assay |  | competition with immobilised ligand | 1 µM | remaining binding | 100%
CC(C)(O)[C@H]1CC[C@H](Nc2ccc3ncc(-c4cccc(C(F)(F)F)c4)n3n2)CC1 | enzyme activity | inhibitor |  | 1 µM | remaining activity | 37.3%
Cc1nccc(COC(=O)N2C[C@@H]3[C@@H](CNC(=O)c4ccc5[nH]nnc5c4)[C@@H]3C2)n1 | cell-free assay |  | competition with immobilised ligand | 1 µM | remaining binding | 81%
O=C(CSc1nc2nccnc2c(=O)n1CCc1ccccc1)Nc1nccs1 | enzyme activity | inhibitor |  | 10 µM | inhibition | 17%
Cn1c2c(c3ccccc31)C(C#N)C(C)(C)NC2=O (stereo not shown) | thermal stability |  | DSF | 10 µM | ΔTm | 0.2 °C
O=C(NCCCC1CCCCC1)c1ccc(CNC(=O)c2cnn(-c3ccccc3)c2C(F)(F)F)cc1 | cell-free assay |  | competition with immobilised ligand | 0.1 µM | remaining binding | 100%
